Bioassay records deposited in PubChem by The Scripps Research Institute Molecular Screening Center.
A selection: hits, their analogues and other compounds. The true share with any hit is near 2.5%.
GSTO1 inh = blocks human GSTO1 in RBBP9 counter-screen. recombinant GSTO1, activity-based probe fluorescence polarization. AID 1974. P78417. inhibition, % at 5.96 µM. hit rate 1.1% among 300,000;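 active = inhibition above the campaign mean inhibition plus 3 SD, cut at about 35% in these data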
Target sequence (P78417 whole entry, looked up): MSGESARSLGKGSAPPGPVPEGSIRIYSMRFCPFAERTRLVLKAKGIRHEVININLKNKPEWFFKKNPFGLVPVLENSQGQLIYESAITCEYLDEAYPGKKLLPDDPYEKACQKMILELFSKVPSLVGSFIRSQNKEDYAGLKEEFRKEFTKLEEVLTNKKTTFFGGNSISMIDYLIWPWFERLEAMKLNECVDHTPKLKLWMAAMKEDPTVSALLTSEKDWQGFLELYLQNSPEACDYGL
PAD4 FP inh = inhibitors of human PAD4; Q9UM07; recombinant PAD4, RCA probe fluorescence polarization; inhibition, % at 6.36 µM; hit rate 0.41% among 330,000;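 active = percent inhibition above a cutoff equal to the mean of all tested compounds plus 3 SD, cut at about 15% in these data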
PRMT1 FP inh = inhibitors of human PRMT1; AID 652257; inhibition, % at 2.79 µM; hit rate 1.3% among 370,000; recombinant PRMT1, activity-based probe fluorescence polarization; Q99873;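 active = inhibition above about 21% made by adding two undisclosed values, limit read from the data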
Target sequence (Q99873 whole entry, looked up): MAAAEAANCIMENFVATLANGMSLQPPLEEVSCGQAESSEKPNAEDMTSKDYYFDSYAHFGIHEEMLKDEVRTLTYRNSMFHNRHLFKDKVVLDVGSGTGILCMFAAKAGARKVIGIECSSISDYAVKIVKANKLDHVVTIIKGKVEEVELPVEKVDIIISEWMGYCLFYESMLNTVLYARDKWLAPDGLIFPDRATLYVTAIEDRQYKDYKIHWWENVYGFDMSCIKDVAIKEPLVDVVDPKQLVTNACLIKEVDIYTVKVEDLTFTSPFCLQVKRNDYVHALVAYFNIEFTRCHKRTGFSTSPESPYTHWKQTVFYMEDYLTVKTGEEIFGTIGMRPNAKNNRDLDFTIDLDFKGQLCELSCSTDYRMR
eLon inh = E. coli protease La inhibition; hit rate 0.42% among 360,000; P0A9M0; inhibition, % at 7.94 µM; purified E. coli Lon protease, fluorescence polarization; in the data active = inhibition above about 13%, passing the limit was not always enough
TDP2 absorb = blocks human TDP2 phosphodiesterase activity; O95551; recombinant TDP2, T5PNP hydrolysis, p-nitrophenol absorbance 415 nm; inhibition, % at 12.8 µM; hit rate 0.34% among 370,000; AID 720702;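 active = inhibition above the mean of all tested compounds plus 3 SD, set per campaign, cut at about 25% in these data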
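System – recombinant human TDP2 · Amount – 120 nM TDP2 per well · Buffer or medium – Mg2+-containing Tris-HCl buffer, pH 7.5 · Reagent – T5PNP substrate, 5 mM · Dosing – 12.8 µM single point, 1% DMSO · Incubation – 2 h at 37 °C · Measured by – epi absorbance · Read-out basis – percent inhibition · Benchmarks – high control without enzyme, low control DMSO plus TDP2 · Repeats – singlicate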
PRMT1 inh conf = PRMT1 (human) inhibition, FP confirmation. shares compounds with PRMT1 FP inh. recombinant His-PRMT1, activity-based probe fluorescence polarization. inhibition, % at 2.79 µM. hit rate 42% among 3,300;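 active = mean inhibition across replicates above the hit cutoff derived for the earlier primary screen, cut at about 22% in these data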
A number is an active result; i = inactive; nt = no result shown; + = active, no number.

SMILES	GSTO1 inh	PAD4 FP inh	PRMT1 FP inh	eLon inh	TDP2 absorb	PRMT1 inh conf
O=C(O)CCCN1C(=O)C2C3C=CC(C2C1=O)C1C(=O)N(CCCC(=O)O)C(=O)C31 (centres undefined)	i	i	i	i	i	nt
COC(=O)c1cc(=O)nc(NNC(C)=O)s1	nt	nt	i	i	i	nt
O=C(NNc1nc(-c2ccccc2)cs1)c1ccco1	i	i	41.8	i	i	i
Cc1cccc(-c2cccc3c4c([nH]c23)[C@@H]2C[C@H](N(C)C(=S)Nc3ccc(C#N)cc3)[C@H]([C@H](C)O)CN2CC4)c1	nt	nt	i	nt	i	nt
O=C1NC(c2ccco2)Nc2sc3c(c21)CCN(Cc1ccccc1)C3 (centres undefined)	i	i	31.2	i	i	i
Cc1ccc(NC(=O)CSc2ncc3ccccn23)cc1C	i	i	28	i	i	i
COC(=O)CSc1nnc(-c2ccc(NS(=O)(=O)c3c(C(C)C)cc(C(C)C)cc3C(C)C)cc2)o1	nt	nt	i	nt	i	nt
Cc1cccc(OCC(=O)N2CCN(S(C)(=O)=O)CC2)c1	i	i	i	i	i	nt
S=c1[nH]c2cc(Cl)ccc2s1	i	i	47.4	i	i	i
O=C(N=C1N(CC2CC2)CC2(C=C3CCCCC3n3c(=O)n(-c4ccccc4)c(=O)n32)N1C(=O)OCc1ccccc1)c1ccccc1 (centres undefined)	nt	nt	i	nt	i	nt
CC(=O)NC1C(=O)N=C(SCC(=O)Nc2ccc(C(F)(F)F)cc2Cl)NC1=O (centres undefined)	i	i	38	i	i	i
O=C1CCCN1CCC1CCN(C2CC(=O)N(c3ccc(Cl)cc3)C2=O)CC1 (centres undefined)	i	i	50.4	i	i	i
COc1ccccc1Cc1c(-c2ccc(C)cc2)nc2ccc(Cl)cn12	nt	nt	i	i	i	nt
CC(=O)Nc1ccc(-c2csc(NNC(=O)c3ccccc3)n2)cc1	i	i	25.8	i	i	i
Cc1ccc(C(=O)/C=C/c2ccc(-c3ccccc3[N+](=O)[O-])o2)cc1	i	i	34.1	i	i	i
CCN=C1SC(CC(=O)NCc2ccccc2)C(=O)N1CC (centres undefined)	i	i	78.4	i	i	i
O=C(NN1C(=O)/C(=C/C=C/c2ccco2)SC1=S)c1ccccc1O	i	i	41.9	i	i	32.1
COc1ccc(N2C(=O)CC(Sc3nc(C)c4c(n3)CCCC4)C2=O)cc1 (centres undefined)	i	i	i	i	i	nt
CC(=O)CCC(=O)OCC(=O)Nc1ccc(SC(F)F)cc1	i	i	27.4	i	i	24.2
N#C/C(=C\c1ccc([N+](=O)[O-])o1)C(=O)Nc1ccc(F)cc1	i	i	31	i	i	i
COc1ccc(NC(=O)CN2c3cccc4cccc(c34)S2(=O)=O)cc1OC	nt	nt	i	i	i	nt
C=CCSC1=C(C#N)C(c2ccccc2C)CC(=O)N1 (centres undefined)	i	i	i	i	i	nt
S=C(NCCCN1CCOCC1)NCCCN1CCOCC1	i	i	40	i	i	58
Cc1cc(=O)[nH]c(SCC(=O)c2ccc(O)c(O)c2)n1	i	i	i	i	i	nt
Cc1cc(NC(=O)CSCC(=O)OCC(=O)c2cccc(Br)c2)no1	nt	i	27	i	i	i
SMILES	GSTO1 inh	PAD4 FP inh	PRMT1 FP inh	eLon inh	TDP2 absorb	PRMT1 inh conf
O=C(OCC(=O)N1N=C(c2ccc(Cl)cc2)CC1c1ccco1)c1cccnc1 (centres undefined)	nt	i	40	i	i	i
O=C(NCCc1ccccc1)OCc1cn(Cc2cccc(Cl)c2)nn1	nt	nt	i	nt	i	nt
CCOC(=O)C1=C(CSc2nc(CC)c(C)cc2C#N)OC(N)=C(C#N)C1c1ccccc1 (centres undefined)	i	i	28	i	i	i
OCc1cn(-c2ccccc2)nc1-c1ccco1	i	i	i	i	i	nt
N#C/C(=C\c1ccccc1[N+](=O)[O-])C(=O)NC1CCCCC1	i	i	32	i	i	i
O=C1CC(c2ccco2)CC(O)=C1C=Nc1cc(Cl)cc(Cl)c1 (centres undefined)	i	i	27.8	i	i	i
CN1CCN(C(=S)C(=O)Nc2ccc(Br)cc2)CC1	i	i	72.3	i	i	71.9
O=C(Nc1ccc(F)cc1)C(c1ccnc2ccccc12)N1CCN(c2cccc(C(F)(F)F)n2)CC1 (centres undefined)	nt	nt	i	nt	i	nt
O=C(NCc1ccco1)C1CCCN(S(=O)(=O)c2cccs2)C1 (centres undefined)	nt	nt	i	nt	i	nt
Fc1ccc2[nH]c3c(NCc4ccccc4)ncnc3c2c1	i	i	i	i	i	nt
COc1ccc(C(C)=O)cc1COC(=O)C1CCN(C(=O)c2ccc(Cl)cc2)CC1	nt	i	+	i	i	i
Cc1cc(C)cc(N2C(=O)CC(Sc3nnnn3-c3ccccc3)C2=O)c1 (centres undefined)	i	i	56	i	i	55
O=C(c1cc(COc2ccc(F)cc2F)on1)N1CC2C[C@@H]3CC1C[C@H](C2)C3	i	i	i	i	i	nt
CN1/C(=C/c2cccc[n+]2CCO)Sc2ccccc21	i	i	i	i	i	nt
O=C1/C(=C/c2ccco2)SC(=S)N1CCC(=O)N1CCCCC1CCO (centres undefined)	i	i	26.5	i	i	i
CCOC(=O)C1=Nc2cccc3c(O)ccc1c23	nt	nt	75.1	nt	i	80.2
COc1ccccc1-n1c(SCc2cc(=O)oc3cc(O)ccc23)nc2ccccc2c1=O	i	i	i	i	i	nt
CCCCCCOc1ccc(C(=O)O)cc1	i	i	i	i	i	nt
O=C(Nc1ccc2c(c1)OCO2)O[C@@H]1CC[C@@]23CCCN2C(=O)CCC[C@H]3C1	nt	nt	i	nt	i	nt
Cc1ccc(-n2c(SCc3nc4ccccc4[nH]3)nnc2-c2ccccn2)cc1	nt	nt	i	nt	i	nt
Cc1cccc(N2C(=O)CC(n3ccnc3)C2=O)c1C (centres undefined)	i	i	36	i	i	i
COC(=O)CCCC1=CC2=CC(=O)C(C)(OC(=O)c3cccs3)C(=O)C2=CN1Cc1ccccc1 (centres undefined)	i	i	i	i	i	nt
CC1CCN(CC(=O)N2c3ccccc3CC2C)CC1 (centres undefined)	i	i	i	i	i	nt
O=C(COC(=O)c1cc[n+]([O-])cc1)Nc1ccc(SC(F)F)cc1	i	i	28.2	i	i	i
COc1ccc(N2C(=O)CC(Sc3n[nH]c(-c4ccccc4)n3)C2=O)cc1 (centres undefined)	i	i	30.0	i	i	75.1
SMILES	GSTO1 inh	PAD4 FP inh	PRMT1 FP inh	eLon inh	TDP2 absorb	PRMT1 inh conf
C[C@@H]1CN([C@@H](C)CO)C(=O)CCCn2cc(nn2)CO[C@H]1CN(C)C(=O)Nc1ccnc(N2CCOCC2)c1	nt	nt	i	nt	i	nt
Fc1cccc(Cc2c(-c3ccco3)nc3c4ccccc4ccn23)c1	nt	nt	30	i	i	i
CCOC(=O)[C@@H](CCc1ccccc1)N[C@@H](C)C(=O)N1CCC[C@H]1C(=O)O	nt	nt	i	nt	i	nt
COc1ccc(NC(=O)CSc2sc3c(O)cc(=O)[nH]c3c2C#N)c(OC)c1	i	i	66	i	i	i
CCn1c(=S)sc2c(=O)n(-c3ccccc3)c(=S)[nH]c21	i	i	i	i	i	nt
COc1cc(CN2CCCC(C(=O)c3ccc4c5c(cccc35)CC4)C2)cc(OC)c1O (centres undefined)	i	i	28	i	i	i
O=[N+]([O-])c1cnc(Sc2ccncn2)s1	i	i	26	i	i	31
CCN(C)C1CN(Cc2cn(Cc3cccc(C(F)(F)F)c3)nn2)S(=O)(=O)C1 (centres undefined)	nt	nt	i	i	i	nt
